According to ChEMBL document CHEMBL5532690, “Antitubercular activity of 2-mercaptobenzothiazole derivatives targeting Mycobacterium tuberculosis type II NADH dehydrogenase” (RSC Med Chem, 2024):
≈ marks a conversion by molar mass, not a printed value. Calls of active or inactive are those of the source. No cut-off for these calls is given here.

Assays:
[1] = test system: Mycobacterium tuberculosis; experiment: Antitubercular activity against Mycobacterium tuberculosis H37Ra measured after 10 days by liquid broth microdilution assay; format: functional; conditions: 240 h, time 10 day
Summary of the method: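 Broth microdilution in 7H9 with 0.2% glycerol, 0.05% Tween 80 and 10% ADS. Mid-log cultures (OD600 0.4–0.6) were diluted to OD600 0.005 (1.0 × 10^6 CFU ml−1) and added to two-fold serial compound dilutions. Plates were incubated at 37 °C for 10 days and read visually. MIC was the lowest concentration with no turbidity.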

[2] = test system: Mycobacterium tuberculosis; experiment: Antitubercular activity against Mycobacterium tuberculosis H37Rv mc2 6230 measured after 10 days by liquid broth microdilution assay; format: functional; conditions: H37Rv mc2 6230, 240 h, time 10 day
Summary of the method: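 Broth microdilution in 7H9 with glycerol, ADS and 0.05% tyloxapol, supplemented with L-methionine, L-leucine (50 mg L−1 each), L-arginine (200 mg L−1) and D-pantothenate (24 mg L−1). Inoculum was diluted to OD600 0.005 (1.0 × 10^6 CFU ml−1) and added to two-fold serial dilutions. After 10 days at 37 °C, MIC was the lowest concentration without visible turbidity.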

[3] = Cytotoxicity against human HepG2 cells assessed as reduction in cell viability by MTT assay; format: toxicity, cell-based
Summary of the method: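 HepG2 cells in DMEM with 10% FBS, streptomycin, penicillin, 10 mM HEPES and 2 mM L-glutamine were seeded at 1 × 10^4 cells/well and incubated for 24 h (37 °C, 5% CO2). […] two-fold dilutions spanning 1000–0.48 μg ml−1 were applied. MTT (2.5 mg ml−1 in PBS) was added; formazan was dissolved in DMSO and read at 570 nm. CC50 = 50% viability loss. Triplicates.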

[4] = Selectivity index, ratio of CC50 for cytotoxicity against human HepG2 cells to MIC90 for antitubercular activity against Mycobacterium tuberculosis; format: toxicity, cell-based; conditions: read-out: Selectivity Index
Summary of the method: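 Selectivity index calculated as HepG2 MTT CC50 divided by MIC90.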

[5] = test system: Mycobacterium tuberculosis; experiment: Antitubercular activity against Mycobacterium tuberculosis H37Ra assessed as inhibition of intracellular ATP synthesis incubated for 24 hrs by BacTiter-Glo microbial cell viability assay; format: functional, organism-based
Summary of the method: (§1)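 Mid-log cultures were adjusted to OD600 0.05 and exposed to compounds at 37 °C for 24 h. BacTiter-Glo reagent was then added for 12 min and luminescence was read. H37Ra and BCG were grown in 7H9 with glycerol, Tween 80 and ADS. mc2 6230 was grown with tyloxapol plus methionine, leucine, arginine and pantothenate. Values are the mean of triplicates.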

[6] = test system: Mycobacterium tuberculosis; experiment: Antitubercular activity against Mycobacterium tuberculosis H37Rv mc2 6230 assessed as inhibition of intracellular ATP synthesis incubated for 24 hrs by BacTiter-Glo microbial cell viability assay; format: functional, organism-based; conditions: H37Rv mc2 6230, 24 h; summary of the method: as §1
[7] = test system: Mycobacterium tuberculosis; experiment: Bactericidal activity against Mycobacterium tuberculosis H37Rv mc2 6230 assessed as reduction in bacterial load at 4 times MIC measured after 5 days; format: functional, organism-based; conditions: time 5.0 day
[8] = test system: Mycobacterium tuberculosis; experiment: Bactericidal activity against Mycobacterium tuberculosis H37Rv mc2 6230 assessed as reduction in bacterial load measured after 5 days; format: functional, organism-based; conditions: time 5.0 day
Summary of the method: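 Mid-log bacilli in supplemented 7H9 were adjusted to OD600 0.005 and exposed to a range of concentrations for 5 days at 37 °C. Cultures were 10-fold serially diluted and spotted on 7H10 agar, which was incubated for 3–4 weeks for CFU counts. MBC90 was a 90% fall from the initial inoculum. Triplicates; Student's t-test.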

| Structure (SMILES) | MIC90 [1] [µg/mL] | MIC90 [2] [µg/mL] | CC50 [3] [µg/mL] | selectivity ratio [4] | IC50 [5] [µg/mL] | IC50 [6] [µg/mL] | Activity [7] | Activity [8] |
| --- | --- | --- | --- | --- | --- | --- | --- | --- |
| CC(C)/N=c1\cc2n(-c3ccc(Cl)cc3)c3ccccc3nc-2cc1Nc1ccc(Cl)cc1 [CLOFAZIMINE] | 0.25 (≈ 0.528 µM) | 0.25 (≈ 0.528 µM) | 49 (≈ 104 µM) | 223 | – | – | – | – |
| O=C(CSc1nc2ccc([N+](=O)[O-])cc2s1)NC1CCCCC1 | 16 (≈ 45.5 µM) | 16 (≈ 45.5 µM) | – | – | 36.3 (≈ 103 µM) | 24.4 (≈ 69.6 µM) | – | – |
| C=C(C)[C@H]1Cc2c(ccc3c2O[C@@H]2COc4cc(OC)c(OC)cc4[C@@H]2C3=O)O1 [ROTENONE] | > 64 | > 64 | – | – | – | – | – | – |
| O=C(CSc1nc2ccc(Cl)cc2s1)NC1CCCCC1 | 32 (≈ 93.9 µM) | 16 (≈ 46.9 µM) | – | – | 48.6 (≈ 143 µM) | 38.2 (≈ 112 µM) | – | – |
| Cc1cc(C)c2nc(SCC(=O)NC3CCCCC3)sc2c1 | 8 (≈ 23.9 µM) | 8 (≈ 23.9 µM) | 247 (≈ 739 µM) | 15.4 | 16.3 (≈ 48.7 µM) | 16.3 (≈ 48.7 µM) | Active | Dose-Dependent Effect |
| O=C(CSc1nc2c(Br)cc(F)cc2s1)NC1CCCCC1 | 8 (≈ 19.8 µM) | 8 (≈ 19.8 µM) | 89.4 (≈ 222 µM) | 5.58 | 18.7 (≈ 46.3 µM) | 14.7 (≈ 36.4 µM) | Active | Dose-Dependent Effect |
| O=C(CSc1nc2ccccc2s1)NC1CCCCC1 | 64 (≈ 209 µM) | 64 (≈ 209 µM) | – | – | 26.6 (≈ 86.9 µM) | 40.6 (≈ 133 µM) | – | – |
| CC/C(=C(\c1ccccc1)c1ccc(OCCN(C)C)cc1)c1ccccc1 [TAMOXIFEN] | – | – | 6.15 (≈ 16.6 µM) | – | – | – | – | – |
| CC(C)c1ccc2nc(SCC(=O)NC3CCCCC3)sc2c1 | 4 (≈ 11.5 µM) | 4 (≈ 11.5 µM) | 423 (≈ 1210 µM) | 26.5 | 9.35 (≈ 26.8 µM) | 9.35 (≈ 26.8 µM) | Active | Dose-Dependent Effect |
| O=C(CSc1nc2c(Br)cc(OC(F)(F)F)cc2s1)NC1CCCCC1 | 128 (≈ 273 µM) | 128 (≈ 273 µM) | – | – | 36.6 (≈ 77.9 µM) | 35.8 (≈ 76.3 µM) | – | – |
| O=C(CSc1nc2ccc(OC(F)(F)F)cc2s1)NC1CCCCC1 | 64 (≈ 164 µM) | 32 (≈ 82 µM) | – | – | 23.4 (≈ 59.9 µM) | 66.2 (≈ 170 µM) | – | – |
| CO[C@H]1/C=C/O[C@@]2(C)Oc3c(C)c(O)c4c(O)c(c(/C=N/N5CCN(C)CC5)c(O)c4c3C2=O)NC(=O)/C(C)=C\C=C\[C@H](C)[C@H](O)[C@@H](C)[C@@H](O)[C@@H](C)[C@H](OC(C)=O)[C@@H]1C [RIFAMPIN] | 0.015 (≈ 0.0182 µM) | 0.03 (≈ 0.0365 µM) | – | – | – | – | – | – |
| O=C(CSc1nc2c(Br)cc(C(F)(F)F)cc2s1)NC1CCCCC1 | 64 (≈ 141 µM) | 64 (≈ 141 µM) | – | – | 25.7 (≈ 56.7 µM) | 56 (≈ 124 µM) | – | – |
| NNC(=O)c1ccncc1 [ISONIAZID] | 0.015 (≈ 0.109 µM) | 0.06 (≈ 0.438 µM) | – | – | – | – | – | – |
| O=C(CSc1nc2ccc(F)cc2s1)NC1CCCCC1 | 16 (≈ 49.3 µM) | 4 (≈ 12.3 µM) | – | – | 36.5 (≈ 113 µM) | 56.9 (≈ 175 µM) | – | – |
| O=C(CSc1nc2ccc(Br)cc2s1)NC1CCCCC1 | 64 (≈ 166 µM) | 32 (≈ 83 µM) | – | – | 34.4 (≈ 89.2 µM) | 49.8 (≈ 129 µM) | – | – |
| O=C(CSc1nc2ccccc2c(=O)[nH]1)NC1CCCCC1 | 0.5 (≈ 1.58 µM) | 0.5 (≈ 1.58 µM) | 48.8 (≈ 154 µM) | 391 | 8.55 (≈ 26.9 µM) | 2.23 (≈ 7.01 µM) | – | – |
| Cc1ccc2nc(SCC(=O)NC3CCCCC3)sc2c1 | 32 (≈ 99.8 µM) | 32 (≈ 99.8 µM) | – | – | 14.1 (≈ 43.9 µM) | 34.9 (≈ 109 µM) | – | – |
| O=C(CSc1nc2ccc(C(F)(F)F)cc2s1)NC1CCCCC1 | 32 (≈ 85.5 µM) | 64 (≈ 171 µM) | – | – | 30.9 (≈ 82.5 µM) | 51 (≈ 136 µM) | – | – |
| O=C(CSc1nc2c(ccc3ccccc32)s1)NC1CCCCC1 | 128 (≈ 359 µM) | 128 (≈ 359 µM) | – | – | 36.6 (≈ 103 µM) | 33 (≈ 92.5 µM) | – | – |
